Experimental data taken from ChEMBL document CHEMBL1255424, “Antistaphylococcal activity of ACHN-490 tested alone and in combination with other agents by time-kill assay” (2010).
≈ marks a conversion by molar mass, not a printed value.

Experiments:
Assay type in all cases: functional
Staphylococcus aureus [1] = test: Antibacterial activity against vancomycin-susceptible Staphylococcus aureus after 24 hrs by modified broth macrodilution method
Procedure, shortened: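 MICs determined in recent clinical MRSA isolates by a modified broth macrodilution method per CLSI recommendations, with 24 h incubation. Daptomycin tests used Mueller-Hinton broth supplemented with calcium. Value is the lowest inhibitory drug concentration.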

Staphylococcus aureus [2] = test: Antibacterial activity against vancomycin-intermediate Staphylococcus aureus after 24 hrs by modified broth macrodilution method
Procedure, shortened: (§1)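 MIC read after 24 h incubation by modified broth macrodilution, validated per CLSI recommendations, against recent clinical MRSA isolates (hospital- and community-acquired, hVISA, VISA, VRSA). Daptomycin tests ran in Mueller-Hinton broth with added calcium.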

Staphylococcus aureus [3] = test: Antibacterial activity against vancomycin-hetero-intermediate Staphylococcus aureus after 24 hrs by modified broth macrodilution method; procedure, shortened: as §1
Staphylococcus aureus [4] = test: Antibacterial activity against vancomycin-resistant Staphylococcus aureus after 24 hrs by modified broth macrodilution method; procedure, shortened: as §1
Staphylococcus aureus [5] = test: Antibacterial activity against vancomycin-resistant Staphylococcus aureus isolate 557 after 24 hrs by modified broth macrodilution method; settings: isolate 557, 24 h; procedure, shortened: as §1
Staphylococcus aureus [6] = test: Antibacterial activity against vancomycin-resistant Staphylococcus aureus isolate 509 after 24 hrs by modified broth macrodilution method; settings: isolate 509, 24 h; procedure, shortened: as §1
Staphylococcus aureus [7] = test: Antibacterial activity against vancomycin-resistant Staphylococcus aureus isolate 1263 after 24 hrs by modified broth macrodilution method; settings: isolate 1263, 24 h; procedure, shortened: as §1
Staphylococcus aureus [8] = test: Antibacterial activity against vancomycin-resistant Staphylococcus aureus isolate 1264 after 24 hrs by modified broth macrodilution method; settings: isolate 1264, 24 h; procedure, shortened: as §1
Staphylococcus aureus [9] = test: Antibacterial activity against vancomycin-hetero-intermediate Staphylococcus aureus isolate 618 after 24 hrs by modified broth macrodilution method; settings: isolate 618, 24 h; procedure, shortened: as §1
Staphylococcus aureus [10] = test: Antibacterial activity against vancomycin-hetero-intermediate Staphylococcus aureus isolate 873 after 24 hrs by modified broth macrodilution method; settings: isolate 873, 24 h; procedure, shortened: as §1
Staphylococcus aureus [11] = test: Antibacterial activity against vancomycin-intermediate Staphylococcus aureus isolate 555 after 24 hrs by modified broth macrodilution method; settings: isolate 555, 24 h; procedure, shortened: as §1
Staphylococcus aureus [12] = test: Antibacterial activity against vancomycin-intermediate Staphylococcus aureus isolate 1287 after 24 hrs by modified broth macrodilution method; settings: isolate 1287, 24 h; procedure, shortened: as §1
Staphylococcus aureus [13] = test: Antibacterial activity against vancomycin-intermediate Staphylococcus aureus isolate 770 after 24 hrs by modified broth macrodilution method; settings: isolate 770, 24 h; procedure, shortened: as §1
Staphylococcus aureus [14] = test: Antibacterial activity against vancomycin-intermediate Staphylococcus aureus isolate 1008 after 24 hrs by modified broth macrodilution method; settings: isolate 1008, 24 h; procedure, shortened: as §1
Staphylococcus aureus [15] = test: Antibacterial activity against vancomycin-intermediate Staphylococcus aureus isolate 1009 after 24 hrs by modified broth macrodilution method; settings: isolate 1009, 24 h; procedure, shortened: as §1
Staphylococcus aureus [16] = test: Antibacterial activity against vancomycin-intermediate Staphylococcus aureus isolate 1010 after 24 hrs by modified broth macrodilution method; settings: isolate 1010, 24 h; procedure, shortened: as §1
Staphylococcus aureus [17] = test: Antibacterial activity against vancomycin-intermediate Staphylococcus aureus isolate 1011 after 24 hrs by modified broth macrodilution method; settings: isolate 1011, 24 h; procedure, shortened: as §1
Staphylococcus aureus [18] = test: Antibacterial activity against vancomycin-intermediate Staphylococcus aureus isolate 1012 after 24 hrs by modified broth macrodilution method; settings: isolate 1012, 24 h; procedure, shortened: as §1
Staphylococcus aureus [19] = test: Antibacterial activity against vancomycin-intermediate Staphylococcus aureus isolate 1013 after 24 hrs by modified broth macrodilution method; settings: isolate 1013, 24 h; procedure, shortened: as §1
Staphylococcus aureus [20] = test: Antibacterial activity against vancomycin-intermediate Staphylococcus aureus isolate 1014 after 24 hrs by modified broth macrodilution method; settings: isolate 1014, 24 h; procedure, shortened: as §1
Staphylococcus aureus [21] = test: Antibacterial activity against vancomycin-intermediate Staphylococcus aureus isolate 1015 after 24 hrs by modified broth macrodilution method; settings: isolate 1015, 24 h; procedure, shortened: as §1
Staphylococcus aureus [22] = test: Antibacterial activity against vancomycin-intermediate Staphylococcus aureus isolate 1016 after 24 hrs by modified broth macrodilution method; settings: isolate 1016, 24 h; procedure, shortened: as §1
Staphylococcus aureus [23] = test: Antibacterial activity against vancomycin-intermediate Staphylococcus aureus isolate 1017 after 24 hrs by modified broth macrodilution method; settings: isolate 1017, 24 h; procedure, shortened: as §1
Staphylococcus aureus [24] = test: Antibacterial activity against vancomycin-intermediate Staphylococcus aureus isolate 511 after 24 hrs by modified broth macrodilution method; settings: isolate 511, 24 h; procedure, shortened: as §1
Staphylococcus aureus [25] = test: Antibacterial activity against vancomycin-intermediate Staphylococcus aureus isolate 1003 after 24 hrs by modified broth macrodilution method; settings: isolate 1003, 24 h; procedure, shortened: as §1
Staphylococcus aureus [26] = test: Antibacterial activity against vancomycin-intermediate Staphylococcus aureus isolate 1004 after 24 hrs by modified broth macrodilution method; settings: isolate 1004, 24 h; procedure, shortened: as §1
Staphylococcus aureus [27] = test: Antibacterial activity against vancomycin-intermediate Staphylococcus aureus isolate 1005 after 24 hrs by modified broth macrodilution method; settings: isolate 1005, 24 h; procedure, shortened: as §1
Staphylococcus aureus [28] = test: Antibacterial activity against vancomycin-intermediate Staphylococcus aureus isolate 1006 after 24 hrs by modified broth macrodilution method; settings: isolate 1006, 24 h; procedure, shortened: as §1
Staphylococcus aureus [29] = test: Antibacterial activity against vancomycin-intermediate Staphylococcus aureus isolate 1984 after 24 hrs by modified broth macrodilution method; settings: isolate 1984, 24 h; procedure, shortened: as §1
Staphylococcus aureus [30] = test: Antibacterial activity against vancomycin-intermediate Staphylococcus aureus isolate 1007 after 24 hrs by modified broth macrodilution method; settings: isolate 1007, 24 h; procedure, shortened: as §1
Staphylococcus aureus [31] = test: Antibacterial activity against methicillin-resistant Staphylococcus aureus isolate 2003 after 24 hrs by modified broth macrodilution method; settings: isolate 2003, 24 h; procedure, shortened: as §1
Staphylococcus aureus [32] = test: Antibacterial activity against hospital-acquired methicillin-resistant Staphylococcus aureus isolate 1743 after 24 hrs by modified broth macrodilution method; settings: isolate 1743, 24 h; procedure, shortened: as §1
Staphylococcus aureus [33] = test: Antibacterial activity against hospital-acquired methicillin-resistant Staphylococcus aureus isolate 1751 after 24 hrs by modified broth macrodilution method; settings: isolate 1751, 24 h; procedure, shortened: as §1
Staphylococcus aureus [34] = test: Antibacterial activity against hospital-acquired methicillin-resistant Staphylococcus aureus isolate 1766 after 24 hrs by modified broth macrodilution method; settings: isolate 1766, 24 h; procedure, shortened: as §1
Staphylococcus aureus [35] = test: Antibacterial activity against hospital-acquired methicillin-resistant Staphylococcus aureus isolate 1776 after 24 hrs by modified broth macrodilution method; settings: isolate 1776, 24 h; procedure, shortened: as §1
Staphylococcus aureus [36] = test: Antibacterial activity against hospital-acquired methicillin-resistant Staphylococcus aureus isolate 1806 after 24 hrs by modified broth macrodilution method; settings: isolate 1806, 24 h; procedure, shortened: as §1
Staphylococcus aureus [37] = test: Antibacterial activity against hospital-acquired methicillin-resistant Staphylococcus aureus isolate 1808 after 24 hrs by modified broth macrodilution method; settings: isolate 1808, 24 h; procedure, shortened: as §1
Staphylococcus aureus [38] = test: Antibacterial activity against hospital-acquired methicillin-resistant Staphylococcus aureus isolate 1838 after 24 hrs by modified broth macrodilution method; settings: isolate 1838, 24 h; procedure, shortened: as §1
Staphylococcus aureus [39] = test: Antibacterial activity against hospital-acquired methicillin-resistant Staphylococcus aureus isolate 1851 after 24 hrs by modified broth macrodilution method; settings: isolate 1851, 24 h; procedure, shortened: as §1
Staphylococcus aureus [40] = test: Antibacterial activity against hospital-acquired methicillin-resistant Staphylococcus aureus isolate 1867 after 24 hrs by modified broth macrodilution method; settings: isolate 1867, 24 h; procedure, shortened: as §1
Staphylococcus aureus [41] = test: Antibacterial activity against community-acquired methicillin-resistant panton-valentine leukocidin-positive Staphylococcus aureus isolate 1468 after 24 hrs by modified broth macrodilution method; settings: isolate 1468, 24 h; procedure, shortened: as §1
Staphylococcus aureus [42] = test: Antibacterial activity against community-acquired methicillin-resistant panton-valentine leukocidin-positive Staphylococcus aureus isolate 1469 after 24 hrs by modified broth macrodilution method; settings: isolate 1469, 24 h; procedure, shortened: as §1
Staphylococcus aureus [43] = test: Antibacterial activity against community-acquired methicillin-resistant panton-valentine leukocidin-positive Staphylococcus aureus isolate 815 after 24 hrs by modified broth macrodilution method; settings: isolate 815, 24 h; procedure, shortened: as §1
Staphylococcus aureus [44] = test: Antibacterial activity against community-acquired methicillin-resistant panton-valentine leukocidin-positive Staphylococcus aureus isolate 950 after 24 hrs by modified broth macrodilution method; settings: isolate 950, 24 h; procedure, shortened: as §1
Staphylococcus aureus [45] = test: Antibacterial activity against community-acquired methicillin-resistant panton-valentine leukocidin-positive Staphylococcus aureus isolate 1471 after 24 hrs by modified broth macrodilution method; settings: isolate 1471, 24 h; procedure, shortened: as §1
Staphylococcus aureus [46] = test: Antibacterial activity against community-acquired methicillin-resistant panton-valentine leukocidin-positive Staphylococcus aureus isolate 1472 after 24 hrs by modified broth macrodilution method; settings: isolate 1472, 24 h; procedure, shortened: as §1
Staphylococcus aureus [47] = test: Antibacterial activity against community-acquired methicillin-resistant panton-valentine leukocidin-positive Staphylococcus aureus isolate 593 after 24 hrs by modified broth macrodilution method; settings: isolate 593, 24 h; procedure, shortened: as §1
Staphylococcus aureus [48] = test: Antibacterial activity against community-acquired methicillin-resistant panton-valentine leukocidin-positive Staphylococcus aureus isolate 693 after 24 hrs by modified broth macrodilution method; settings: isolate 693, 24 h; procedure, shortened: as §1
Staphylococcus aureus [49] = test: Antibacterial activity against community-acquired methicillin-resistant panton-valentine leukocidin-positive Staphylococcus aureus isolate 813 after 24 hrs by modified broth macrodilution method; settings: isolate 813, 24 h; procedure, shortened: as §1
Staphylococcus aureus [50] = test: Antibacterial activity against community-acquired methicillin-resistant panton-valentine leukocidin-negative Staphylococcus aureus isolate 1470 after 24 hrs by modified broth macrodilution method; settings: isolate 1470, 24 h; procedure, shortened: as §1
Staphylococcus aureus [51] = test: Antibacterial activity against vancomycin-resistant Staphylococcus aureus isolate 510 after 24 hrs by modified broth macrodilution method; settings: isolate 510, 24 h; procedure, shortened: as §1

## CN[C@@H]1[C@@H](O)[C@@](C)(O[C@@H]2[C@@H](O)[C@H](O[C@H]3OC(CNCCO)=CC[C@H]3N)[C@@H](N)C[C@H]2NC(=O)[C@H](O)CCN)OC[C@]1(C)O
Staphylococcus aureus [1]
  MIC: 2 µg/mL (≈ 3.3 µM)
Staphylococcus aureus [2]
  MIC: 1 µg/mL (≈ 1.65 µM)
Staphylococcus aureus [3]
  MIC: 1 µg/mL (≈ 1.65 µM)
Staphylococcus aureus [4]
  MIC: 0.5 µg/mL (≈ 0.824 µM)
Staphylococcus aureus [5]
  MIC: 0.5 µg/mL (≈ 0.824 µM)
Staphylococcus aureus [6]
  MIC: 1 µg/mL (≈ 1.65 µM)
Staphylococcus aureus [7]
  MIC: 2 µg/mL (≈ 3.3 µM)
Staphylococcus aureus [8]
  MIC: 1 µg/mL (≈ 1.65 µM)
Staphylococcus aureus [9]
  MIC: 1 µg/mL (≈ 1.65 µM)
Staphylococcus aureus [10]
  MIC: 1 µg/mL (≈ 1.65 µM)
Staphylococcus aureus [11]
  MIC: 4 µg/mL (≈ 6.59 µM)
Staphylococcus aureus [12]
  MIC: 4 µg/mL (≈ 6.59 µM)
Staphylococcus aureus [13]
  MIC: 2 µg/mL (≈ 3.3 µM)
Staphylococcus aureus [14]
  MIC: 2 µg/mL (≈ 3.3 µM)
Staphylococcus aureus [15]
  MIC: 2 µg/mL (≈ 3.3 µM)
Staphylococcus aureus [16]
  MIC: 1 µg/mL (≈ 1.65 µM)
Staphylococcus aureus [17]
  MIC: 2 µg/mL (≈ 3.3 µM)
Staphylococcus aureus [18]
  MIC: 2 µg/mL (≈ 3.3 µM)
Staphylococcus aureus [19]
  MIC: 2 µg/mL (≈ 3.3 µM)
Staphylococcus aureus [20]
  MIC: 2 µg/mL (≈ 3.3 µM)
Staphylococcus aureus [21]
  MIC: 4 µg/mL (≈ 6.59 µM)
Staphylococcus aureus [22]
  MIC: 2 µg/mL (≈ 3.3 µM)
Staphylococcus aureus [23]
  MIC: 2 µg/mL (≈ 3.3 µM)
Staphylococcus aureus [24]
  MIC: 2 µg/mL (≈ 3.3 µM)
Staphylococcus aureus [25]
  MIC: 1 µg/mL (≈ 1.65 µM)
Staphylococcus aureus [26]
  MIC: 4 µg/mL (≈ 6.59 µM)
Staphylococcus aureus [27]
  MIC: 2 µg/mL (≈ 3.3 µM)
Staphylococcus aureus [28]
  MIC: 4 µg/mL (≈ 6.59 µM)
Staphylococcus aureus [29]
  MIC: 4 µg/mL (≈ 6.59 µM)
Staphylococcus aureus [30]
  MIC: 1 µg/mL (≈ 1.65 µM)
Staphylococcus aureus [31]
  MIC: 8 µg/mL (≈ 13.2 µM)
Staphylococcus aureus [32]
  MIC: 2 µg/mL (≈ 3.3 µM)
Staphylococcus aureus [33]
  MIC: 2 µg/mL (≈ 3.3 µM)
Staphylococcus aureus [34]
  MIC: 2 µg/mL (≈ 3.3 µM)
Staphylococcus aureus [35]
  MIC: 4 µg/mL (≈ 6.59 µM)
Staphylococcus aureus [36]
  MIC: 2 µg/mL (≈ 3.3 µM)
Staphylococcus aureus [37]
  MIC: 2 µg/mL (≈ 3.3 µM)
Staphylococcus aureus [38]
  MIC: 2 µg/mL (≈ 3.3 µM)
Staphylococcus aureus [39]
  MIC: 4 µg/mL (≈ 6.59 µM)
Staphylococcus aureus [40]
  MIC: 4 µg/mL (≈ 6.59 µM)
Staphylococcus aureus [41]
  MIC: 4 µg/mL (≈ 6.59 µM)
Staphylococcus aureus [42]
  MIC: 4 µg/mL (≈ 6.59 µM)
Staphylococcus aureus [43]
  MIC: 4 µg/mL (≈ 6.59 µM)
Staphylococcus aureus [44]
  MIC: 4 µg/mL (≈ 6.59 µM)
Staphylococcus aureus [45]
  MIC: 4 µg/mL (≈ 6.59 µM)
Staphylococcus aureus [46]
  MIC: 2 µg/mL (≈ 3.3 µM)
Staphylococcus aureus [47]
  MIC: 4 µg/mL (≈ 6.59 µM)
Staphylococcus aureus [48]
  MIC: 2 µg/mL (≈ 3.3 µM)
Staphylococcus aureus [49]
  MIC: 4 µg/mL (≈ 6.59 µM)
Staphylococcus aureus [50]
  MIC: 2 µg/mL (≈ 3.3 µM)
Staphylococcus aureus [51]
  MIC: 1 µg/mL (≈ 1.65 µM)
